In ChEMBL document CHEMBL1140232, “Surprising alteration of antibacterial activity of 5"-modified neomycin against resistant bacteria” (2008):
Values after ≈ are worked out from the molar mass of the structure shown.

What was measured:
Escherichia coli [1] = test: Antibacterial activity against Escherichia coli TG1 pSF815 plasmid encoded for AAC(6')/APH(2') after 12 to 18 hrs; assay type: functional
Method in brief: (§1)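 Broth microdilution. Bacterial suspension adjusted with broth to absorbance 0.08–0.1 at 625 nm, diluted further in broth, and mixed in wells with 2-fold serial dilutions of compound. Plates incubated at 35°C for 12–18 h. MIC is the lowest concentration inhibiting growth; each determination repeated at least three times.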

Klebsiella pneumoniae [2] = test: Antibacterial activity against multidrug-resistant Klebsiella pneumoniae ATCC 700603 isolate after 12 to 18 hrs; assay type: functional
Method in brief: (§2)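 Broth microdilution MIC. Culture diluted with broth to an absorbance of 0.08–0.1 at 625 nm. 100 μL of this was diluted into 10 mL broth and dispensed into 96-well plates. Each well received 50 μL inoculum plus 50 μL of a 2-fold compound dilution series. Plates were incubated at 35°C for 12–18 h. MIC is the lowest concentration that inhibits growth, from at least three repeats.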

Pseudomonas aeruginosa = test: Antibacterial activity against aminoglycosides-resistant Pseudomonas aeruginosa ATCC 27853 expressing APH(3')-2b after 12 to 18 hrs; assay type: functional; method in brief: as §2
Enterococcus faecalis [3] = test: Antibacterial activity against vancomycin-resistant Enterococcus faecalis ATCC 51299 expressing vanB, ant(6)-1, aac(6')-aph(2') resistant gene after 12 to 18 hrs; assay type: functional; method in brief: as §2
Escherichia coli [4] = test: Antibacterial activity against aminoglycoside-susceptible Escherichia coli TG1 after 12 to 18 hrs; assay type: functional; method in brief: as §1
Escherichia coli [5] = test: Antibacterial activity against Escherichia coli TG1 pTZ19U-3 plasmid encoded for APH(3')-1 after 12 to 18 hrs; assay type: functional; method in brief: as §1
Klebsiella pneumoniae [6] = test: Antibacterial activity against ampicillin-resistant and aminoglycosides-susceptible Klebsiella pneumoniae ATCC 13883 after 12 to 18 hrs; assay type: functional; method in brief: as §2
Escherichia coli [7] = test: Antibacterial activity against aminoglycoside-susceptible Escherichia coli ATCC 25922 after 12 to 18 hrs; assay type: functional; method in brief: as §1
Enterococcus [8] = test: Ratio of kcat to Km of Enterococcus APH(3')-3a
Enterococcus [9] = test: Activity of Enterococcus APH(3')-3a
Enterococcus faecalis [10] = test: Antibacterial activity against vancomycin-susceptible and aminoglycosides-resistant Enterococcus faecalis ATCC 29212 after 12 to 18 hrs; assay type: functional; method in brief: as §2
Escherichia coli [11] = test: Antibacterial activity against Escherichia coli TG1 pET28a plasmid encoded for APH(3')-3a after 12 to 18 hrs; assay type: functional; method in brief: as §1
Staphylococcus aureus [12] = test: Antibacterial activity against aminoglycoside-susceptible Staphylococcus aureus ATCC 25923 after 12 to 18 hrs; assay type: functional; method in brief: as §1
Staphylococcus aureus [13] = test: Antibacterial activity against methicillin-resistant Staphylococcus aureus ATCC 33591 after 12 to 18 hrs; assay type: functional; method in brief: as §2

| Molecule | MIC (Escherichia coli [1]) [µg/mL] | MIC (Klebsiella pneumoniae [2]) [µg/mL] | MIC (Pseudomonas aeruginosa) [µg/mL] | MIC (Enterococcus faecalis [3]) [µg/mL] | MIC (Escherichia coli [4]) [µg/mL] | MIC (Escherichia coli [5]) [µg/mL] | MIC (Klebsiella pneumoniae [6]) [µg/mL] | MIC (Escherichia coli [7]) [µg/mL] | kcat/Km (Enterococcus [8]) [×10⁴ /M/s] | Km (Enterococcus [9]) [µM] | Vmax (Enterococcus [9]) [µmol/min/mg] | kcat (Enterococcus [9]) [s⁻¹] | MIC (Enterococcus faecalis [10]) [µg/mL] | MIC (Escherichia coli [11]) [µg/mL] | MIC (Staphylococcus aureus [12]) [µg/mL] | MIC (Staphylococcus aureus [13]) [µg/mL] |
| --- | --- | --- | --- | --- | --- | --- | --- | --- | --- | --- | --- | --- | --- | --- | --- | --- |
| CCCCCCCCCCCCCCCCCC(=O)NC[C@H]1O[C@@H](O[C@@H]2[C@@H](O)[C@H](N)C[C@H](N)[C@H]2O[C@H]2O[C@H](CN)[C@@H](O)[C@H](O)[C@H]2N)[C@H](O)[C@@H]1O[C@H]1O[C@@H](CN)[C@@H](O)[C@H](O)[C@H]1N | 32 (≈ 36.4 µM) | 32 (≈ 36.4 µM) | 8 (≈ 9.09 µM) | 8 (≈ 9.09 µM) | 2 (≈ 2.27 µM) | 8 (≈ 9.09 µM) | 8 (≈ 9.09 µM) | 4 (≈ 4.54 µM) | 0.7 | 60 | 0.84 | 0.42 | 4 (≈ 4.54 µM) | 2 (≈ 2.27 µM) | 4 (≈ 4.54 µM) | 4 (≈ 4.54 µM) |
| GENTAMICIN |  | 8 |  | > 250 |  |  | 1 |  |  |  |  |  | 8 |  |  | 2 |
| NCC(=O)NCC(=O)NC[C@H]1O[C@@H](O[C@@H]2[C@@H](O)[C@H](N)C[C@H](N)[C@H]2O[C@H]2O[C@H](CN)[C@@H](O)[C@H](O)[C@H]2N)[C@H](O)[C@@H]1O[C@H]1O[C@@H](CN)[C@@H](O)[C@H](O)[C@H]1N | 16 (≈ 22 µM) | 8 (≈ 11 µM) | 16 (≈ 22 µM) | ≥ 250 | 16 (≈ 22 µM) | 125 (≈ 172 µM) | 4 (≈ 5.5 µM) | 16 (≈ 22 µM) |  |  |  |  | 64 (≈ 87.9 µM) |  | 2 (≈ 2.75 µM) | 32 (≈ 44 µM) |
| CCCCCCCCCCCCCCCC(=O)NC[C@H]1O[C@@H](O[C@@H]2[C@@H](O)[C@H](N)C[C@H](N)[C@H]2O[C@H]2O[C@H](CN)[C@@H](O)[C@H](O)[C@H]2N)[C@H](O)[C@@H]1O[C@H]1O[C@@H](CN)[C@@H](O)[C@H](O)[C@H]1N | 16 (≈ 18.8 µM) | 16 (≈ 18.8 µM) | 4 (≈ 4.69 µM) | 4 (≈ 4.69 µM) | 2 (≈ 2.35 µM) | 8 (≈ 9.39 µM) | 8 (≈ 9.39 µM) | 4 (≈ 4.69 µM) | 0.72 | 58 | 0.85 | 0.42 | 2 (≈ 2.35 µM) | 1 (≈ 1.17 µM) | 2 (≈ 2.35 µM) | 2 (≈ 2.35 µM) |
| CN[C@H](CC(C)C)C(=O)N[C@H]1C(=O)N[C@@H](CC(N)=O)C(=O)N[C@H]2C(=O)N[C@H]3C(=O)N[C@H](C(=O)N[C@H](C(=O)O)c4cc(O)cc(O)c4-c4cc3ccc4O)[C@H](O)c3ccc(c(Cl)c3)Oc3cc2cc(c3O[C@@H]2O[C@H](CO)[C@@H](O)[C@H](O)[C@H]2O[C@H]2C[C@](C)(N)[C@H](O)[C@H](C)O2)Oc2ccc(cc2Cl)[C@H]1O [VANCOMYCIN] |  |  |  | 125 (≈ 86.3 µM) |  |  |  |  |  |  |  |  |  |  |  |  |
| NCC[C@H](O)C(=O)N[C@@H]1C[C@H](N)[C@@H](O[C@H]2O[C@H](CN)[C@@H](O)[C@H](O)[C@H]2O)[C@H](O)[C@H]1O[C@H]1O[C@H](CO)[C@@H](O)[C@H](N)[C@H]1O [AMIKACIN] |  | 0.5 (≈ 0.854 µM) | 0.5 (≈ 0.854 µM) | ≥ 250 |  |  | 1 (≈ 1.71 µM) |  | 2.4 | 57.4 | 2.75 | 1.38 | 32 (≈ 54.6 µM) | 1 (≈ 1.71 µM) |  | 8 (≈ 13.7 µM) |
| NCC(=O)NC[C@H]1O[C@@H](O[C@@H]2[C@@H](O)[C@H](N)C[C@H](N)[C@H]2O[C@H]2O[C@H](CN)[C@@H](O)[C@H](O)[C@H]2N)[C@H](O)[C@@H]1O[C@H]1O[C@@H](CN)[C@@H](O)[C@H](O)[C@H]1N | 8 (≈ 11.9 µM) | 8 (≈ 11.9 µM) | 8 (≈ 11.9 µM) | ≥ 250 | 8 (≈ 11.9 µM) | 500 (≈ 745 µM) | 4 (≈ 5.96 µM) | 16 (≈ 23.9 µM) | 0.6 | 75 | 0.88 | 0.44 | 32 (≈ 47.7 µM) | 32 (≈ 47.7 µM) | 1 (≈ 1.49 µM) | 16 (≈ 23.9 µM) |
